We go through 5 substances from PMC6308033 (Molecular Metabolism, 2018).

The test system of series [1] is blood–brain barrier. To be noted: cited from earlier work; for Direction and saturability of BBB transport: mouse brain, brain-to-blood and blood-to-brain.
For series [2] the following is noted: human serum; cited from earlier work.
Series [3] concerns blood–brain barrier of WT and Ghsr null mice. The series can be described thus: Multiple-time regression analysis of blood-to-brain influx. In kind it is in vivo, mouse. To be noted: for Vi, initial volume of distribution in brain (vascular binding): WT mice, whole brain, y-intercept of B/S ratio vs exposure time, mean ± SEM. Summed up: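 Male and female mice (3–6 months) were anaesthetised with 0.15 mL 40% urethane i.p. They received 1 × 10^6 cpm (~20 ng) 125I-labelled peptide plus 5 × 10^5 cpm 99mTc-albumin via jugular vein, in 0.2 mL 1% BSA/lactated Ringer's. Carotid blood was taken at 1–10 min, and serum and brain were gamma-counted. Brain/serum ratios (μL/g) were plotted against exposure time (Patlak): the slope gave Ki and the intercept gave Vi.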

Series [4] concerns brain endothelial cell (capillary vs parenchyma). Briefly: Capillary depletion: complete transfer across the brain endothelial cell. As to conditions: 10 min after IV injection, n = 3. In kind it is in vivo, mouse. Summed up: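 Urethane-anaesthetised male and female mice (3–6 months) received a 0.2 mL IV injection of 1 × 10^6 cpm 125I-labelled test peptide plus 5 × 10^5 cpm 99mTc-albumin in 1% BSA/lactated Ringer's. Brain was homogenised and spun at 5400 g for 15 min at 4 °C. The capillary pellet was separated from the parenchymal supernatant, and the parenchyma was vascular-corrected using 99mTc-albumin. Ratios were (cpm/g tissue)/(cpm/μL serum).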

Consider acyl ghrelin [AG], for which the “Degradation of AG into DAG” value in series [1] (same time frame (10 min)) is “not degraded into DAG”. Moreover, the Half-life in series [2] is ~10 min.

Take human AG [hAG]: in series [3], the “Vi, initial volume of distribution in brain (vascular binding)” value (shortened to “Vi, initial volume of distribution”) came to 1.192 ± 0.57 µL/g. Further, in series [1], the “Direction and saturability of BBB transport” value (shortened to “Direction and saturability”) was “bidirectional and saturable manner”.

In the case of human DAG [hDAG], the “Transport rate relative to the other three ghrelin forms” value in series [3] (BBB transport rate in mice, hDAG vs mDAG, hAG, mAG) was “approximately three times faster”. Also, the “Vi, initial volume of distribution” value in series [3] turned out to be 1.775 ± 0.81 µL/g. The Capillary/serum ratio in series [4] was found to be 1.0 ± 0.30 µL/g.

Regarding mouse AG [mAG], in series [3], the “Vi, initial volume of distribution” value came out at 2.847 ± 0.57 µL/g. The “Direction and saturability” value in series [1] was “bidirectional and saturable manner”.

For the substance mouse DAG [mDAG], the “Vi, initial volume of distribution” value in series [3] was found to be 2.265 ± 0.75 µL/g. In addition, the “Direction and saturability” value in series [1] is “unidirectionally and in an unsaturable manner”.
